14 compounds from ChEMBL document CHEMBL1137528, “Preparation of tetrahydroimidazo[2,1-a]isoquinolines and their use as inhibitors of gastric acid secretion” (Bioorg Med Chem, 2007) can be followed below.

Data set [1] can be described thus: Dissociation constant, pKa of the compound. Type of data set: physicochemical. An outline of the steps:
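Potentiometric co-solvent titration in 0.15 mol/l KCl over pH 2.0–11.0 at 25 °C. Methanol used as co-solvent in varying portions, with 0.5 mol/l KOH and HCl as titrants.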

The test system of the next data set is Gastric gland. The data set can be described thus: Effect on acid secretion in rabbit intact gastric glands assessed as inhibition of [14C][…] accumulation. Type of data set: functional, tissue-based. The following applies: Oryctolagus cuniculus. In short, it runs like this:
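Glands stimulated with 1 mM dibutyryl cAMP with or without inhibitor (3 nM–100 µM). Stopped by centrifugation, 10 s at 20,000g. 14C-aminopyrine radioactivity measured in supernatant and in NaOH-dissolved pellet. Accumulation taken from the pellet/supernatant ratio, normalized to gland wet/dry weight. IC50 obtained by fitting the expected inhibition equation.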

Data set [2] can be described thus: Distribution coefficient, log D at pH 7.4. The class given is physicochemical. Conditions: octanol/water. In short, it runs like this: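 Potentiometric titration, pH 2.0–11.0, 25 °C, in 0.15 mol/l KCl mixed with water-saturated 1-octanol in varying octanol portions. Titrants were 0.5 mol/l KOH and HCl. Distribution coefficients between 1-octanol and aqueous KCl were derived from these titrations.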

Data set [3] can be described thus: Inhibition of H+/K+ ATPase in hog gastric mucosa. The class given is tissue-based, Sus scrofa. An outline of the steps:
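Hog gastric H+/K+-ATPase (0.5–1 µg/100 µl), nigericin 1:1 with enzyme. Buffer 4 mM Pipes/8 mM Tris pH 7.4, 0.25 M sucrose, 1 mM MgCl2, 1 mM KCl as stimulant. Compounds 1e-4 to 1e-9 M final from DMSO stocks. Started with 1 mM Na-ATP, 30 min at room temperature. Phosphate read by malachite green at 680 nm; sigmoidal fit gives IC50.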

Take `Cc1nc2c3c(c(C(N)=O)cn2c1C)CCC(c1ccccc1)C3` (configuration not stated): the pKa in data set [1] stood at 7.26. For the same compound, the IC50 in the data set on Gastric gland was 2000 nM. The compound further yielded a logD in data set [2] of 3.21. Moreover, the “Log IC50” value in data set [3] is -5.9.

`Cc1nc2c3c(c(C(=O)NCCO)cn2c1C)CCC(c1ccccc1)C3` (configuration not stated) yielded a pKa in data set [1] of 7.22. Further, the IC50 in the data set on Gastric gland is 10000 nM. In data set [2], this compound showed a log distribution coefficient (logD) of 2.81. In addition, in data set [3], the “Log IC50” value is recorded as -5.9.

With `Cc1nc2c3c(c(C(=O)N(C)C)cn2c1CO)CCC(c1ccccc1)C3` (configuration not stated), the pKa in data set [1] was 6.32. Moreover, in the data set on Gastric gland, the half-maximal inhibitory concentration (IC50) is 10000 nM. This compound also yielded a log distribution coefficient (logD) in data set [2] of 2.23. Further, the “Log IC50” value in data set [3] is listed as -5.5.

Take `COCCNC(=O)c1cn2c(C)c(C)nc2c2c1CCC(c1ccccc1)C2` (configuration not stated): in data set [1], the pKa stood at 7.22. For the same compound, the half-inhibitory concentration (IC50) in the data set on Gastric gland is 1260 nM. In data set [2], this compound came in with a logD of 3.31. In addition, in data set [3], the “Log IC50” value is reported as -4.9.

The compound `Cc1nc2c3c(c(C(=O)N4CCOCC4)cn2c1C)CCC(c1ccccc1)C3` (configuration not stated) gave a pKa in data set [1] of 7.05. The IC50 with Gastric gland is 6310 nM. Further, in data set [2], the logD came to 2.76. Also, the “Log IC50” value in data set [3] is -5.

Consider `Cc1nc2c3c(c(C(=O)N(C)C)cn2c1C)CCC(c1ccccc1)C3` (configuration not stated), for which, in data set [1], the pKa amounted to 7.16. Also, the IC50 in the data set on Gastric gland was 398 nM. In data set [2], this compound came in with a log distribution coefficient (logD) of 2.9. In addition, in data set [3], the “Log IC50” value is listed as -6.

`Cc1cn2ccc3c(c2n1)CC(c1ccccc1)CC3` (configuration not stated) yielded a pKa in data set [1] of 7.63. Moreover, in the data set on Gastric gland, the half-maximal inhibitory concentration (IC50) was 7940 nM. The compound also came in with a log distribution coefficient (logD) in data set [2] of 3.81. Further, the “Log IC50” value in data set [3] is -5.1.

In the case of `Cc1nc2c3c(c(C(=O)N(C)C)cn2c1Br)CCC(c1ccccc1)C3` (configuration not stated), the pKa in data set [1] is 5.11. Besides, the IC50 in the data set on Gastric gland is 10000 nM. Also, in data set [2], the log distribution coefficient (logD) was determined as 3.8. In addition, the “Log IC50” value in data set [3] is -4.9.

`Cc1nc2c3c(c(C(=O)N4CCCC4)cn2c1C)CCC(c1ccccc1)C3` (configuration not stated) registered a pKa in data set [1] of 7.2. Further, the IC50 in the data set on Gastric gland was 316 nM. For the same compound, the logD in data set [2] was found to be 3.37. Further, in data set [3], the “Log IC50” value is listed as -5.9.

In data set [1], `Cc1nc2c3c(ccn2c1C)CCC(c1ccccc1)C3` (configuration not stated) showed a pKa of 8.05. Also, in the data set with Gastric gland, the IC50 is 794 nM. In data set [2], this compound had a log distribution coefficient (logD) of 3.9. In addition, the “Log IC50” value in data set [3] is listed as -6.6.

As for `COCc1cn2c(C)c(C)nc2c2c1CCC(c1ccccc1)C2` (configuration not stated), the pKa in data set [1] was determined as 7.79. Moreover, the IC50 in the data set on Gastric gland was 2000 nM. In data set [2], this compound returned a logD of 3.93. Besides, in data set [3], the “Log IC50” value is reported as -6.3.

`Cc1cn2cc(C(=O)N(C)C)c3c(c2n1)CC(c1ccccc1)CC3` (configuration not stated) came in with a pKa in data set [1] of 6.67. In addition, the IC50 with Gastric gland was 7940 nM. Further, the pH-dependent lipophilicity (logD) in data set [2] came to 2.77. Besides, the “Log IC50” value in data set [3] is given as -4.8.

Take `Cc1nc2c3c(ccn2c1CC#N)CCC(c1ccccc1)O3` (configuration not stated): in the data set on Gastric gland, the IC50 was 63.1 nM. Further, in data set [3], the “Log IC50” value is listed as -7.

As to `CNC(=O)c1cn2c(C)c(C)nc2c2c1CCC(c1ccccc1)C2` (configuration not stated), in the data set on Gastric gland, the IC50 was 1000 nM. The “Log IC50” value in data set [3] is reported as -6.2.

What is called pKa is the negative logarithm of the acid dissociation constant. Higher therefore signals a group that holds its proton tightly. Broadly, the IC50 is the point on the concentration scale where inhibition reaches its midpoint. The term logD denotes the decadic logarithm of the distribution of all forms, ionised or not, between an organic phase and buffer at a given pH. Higher therefore signals higher lipophilicity.
